Here are results for 15 compounds from ChEMBL document CHEMBL1154217, “Antimalarial and cytotoxic depsidones from the fungus Chaetomium brasiliense” (J Nat Prod, 2009).

≈ marks a conversion by molar mass, not a printed value. Calls of active or inactive are those of the source.

As a reminder, the IC50 is the concentration at which inhibition is half-maximal. In general, MIC refers to the smallest concentration in the dilution series that meets the test's criterion for growth inhibition. A low value points to inhibition by little substance.

The nature of assay [1]: Cytotoxicity against human BC1 cells by SRB assay. It is filed as functional, cell-based.
Assay [2] is described as follows: Cytotoxicity against human KKU-M213 cells by MTT assay. It is filed as functional, cell-based.
Assay [3] is described as follows: Cytotoxicity against human KKU-M139 cells by MTT assay. It is filed as functional, cell-based.
Assay [4] is described as follows: Cytotoxicity against human KKU100 cells by MTT assay. It counts as functional, cell-based. A general note: Formazan colour is commonly taken as a measure of viable cells.
Assay [5] can be described thus: Cytotoxicity against human KKU-M214 cells by MTT assay. It is filed as functional, cell-based.
Assay [6] is described as follows: Cytotoxicity against human KKU-M156 cells by MTT assay. It is filed as functional, cell-based.
Assay [7] concerns Plasmodium falciparum. Briefly: Antimalarial activity against multi drug-resistant Plasmodium falciparum K1 assessed as [3H]hypoxanthine uptake after 18 hrs by microculture radioisotope technique. It is filed as functional, organism-based. The essentials:
(§1)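 Multidrug-resistant P. falciparum K1 was cultured by the Trager and Jensen method and tested in vitro by microculture radioisotope technique. Growth was read as [³H]-hypoxanthine uptake, and IC50 was taken as the concentration giving 50% reduction in parasite growth. Artemisinin served as the reference standard.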

The subject of assay [8] is Mycobacterium tuberculosis. Put plainly: Antimycobacterial activity against Mycobacterium tuberculosis H37Ra at > 50 ug/mL after 4 days by almar blue assay. It counts as functional, organism-based. The essentials:
(§2)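 M. tuberculosis H37Ra was tested by microplate Alamar Blue assay (MABA), with isoniazid and kanamycin sulfate as reference drugs.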

The test system of assay [9] is NCI-H187. Briefly: Cytotoxicity against human NCI-H187 cells by SRB assay. It counts as functional, cell-based. For orientation: In SRB staining, fixed cells bind dye roughly in proportion to their protein.
Assay [10] has as its system KB. Briefly: Cytotoxicity against human KB cells by SRB assay. It is filed as functional, cell-based.
Assay [11] has as its system Candida albicans. Briefly: Antifungal activity against Candida albicans by XTT assay. It counts as functional, organism-based. A digest of the protocol: (§3)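 Clinical isolate of Candida albicans tested by an assay modified from the soluble formazan (XTT) method. Viable cells were quantified from XTT formazan absorbance at 450 nm. Amphotericin B served as the reference substance.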

Assay [12] deals with Mycobacterium tuberculosis. Briefly: Antimycobacterial activity against Mycobacterium tuberculosis H37Ra after 4 days by almar blue assay. It counts as functional. Conditions: 96 h. The essentials: as §2
Assay [13] relates to Candida albicans. Put plainly: Antifungal activity against Candida albicans at > 50 ug/mL by XTT assay. It is filed as functional, organism-based. The essentials:
as §3

For assay [14], the system named is Plasmodium falciparum. Briefly: Antimalarial activity against multi drug-resistant Plasmodium falciparum K1 assessed as [3H]hypoxanthine uptake at > 50 ug/mL after 18 hrs by microculture radioisotope technique. It is filed as functional, organism-based. A digest of the protocol:
as §1

In assay [15] the test system is BC1. Put plainly: Cytotoxicity against human BC1 cells at > 50 ug/mL by SRB assay. It counts as functional, cell-based.
In assay [16] the test system is KB. Put plainly: Cytotoxicity against human KB cells at > 50 ug/mL by SRB assay. It is filed as functional, cell-based.

For `Cc1c2ccncc2c(C)c2c1[nH]c1ccccc12` [ELLIPTECINE], the IC50 came to 0.26 µg/mL (≈ 1.06 µM) in assay [1]; 0.3 µg/mL (≈ 1.22 µM) in assay [2]; 1.21 µg/mL (≈ 4.91 µM) in [3]; 7.11 µg/mL (≈ 28.9 µM) in assay [4]; 0.21 µg/mL (≈ 0.853 µM) in assay [5]; 2.02 µg/mL (≈ 8.2 µM) in assay [6].

Take `CC(C)=CCc1c(O)cc2c(c1C)OC(=O)c1c(C)c(Cl)c(O)c(C=O)c1O2` [MOLLICELLIN J]: the IC50 came to 4.9 µg/mL (≈ 12.2 µM) in [7], 23.3 µg/mL (≈ 57.8 µM) in assay [9] and 29.1 µg/mL (≈ 72.2 µM) in assay [10]. The outcome in assay [8] was inactive.

In assay [11], `C[C@@H]1[C@H](O)[C@@H](C)/C=C/C=C/C=C/C=C/C=C/C=C/C=C/[C@H](O[C@@H]2O[C@H](C)[C@@H](O)[C@H](N)[C@@H]2O)C[C@@H]2O[C@](O)(C[C@@H](O)C[C@@H](O)[C@H](O)CC[C@@H](O)C[C@@H](O)CC(=O)O[C@H]1C)C[C@H](O)[C@H]2C(=O)O` [AMPHOTERICIN B] gave a half-maximal inhibitory concentration (IC50) of 0.034 µg/mL (≈ 0.0368 µM).

With `COc1c(O)c2c(c(C)c1C(=O)C=C(C)C)Oc1c(C=O)c(O)c(Cl)c(C)c1C(=O)O2` [MOLLICELLIN E], the IC50 in [7] worked out at 3.2 µg/mL (≈ 7.16 µM); in [2] it was 4.44 µg/mL (≈ 9.94 µM); in [3], 5.03 µg/mL (≈ 11.3 µM); in assay [4] it was 4.83 µg/mL (≈ 10.8 µM); in [11], 39.7 µg/mL (≈ 88.8 µM); in assay [5], 7.81 µg/mL (≈ 17.5 µM). In addition, the IC50 in [6] came to 5.22 µg/mL (≈ 11.7 µM); in assay [9] it was 1 µg/mL (≈ 2.24 µM). The result in assay [8] was inactive.

For `NC[C@H]1O[C@H](O[C@H]2[C@H](O)[C@@H](O[C@H]3O[C@H](CO)[C@@H](O)[C@H](N)[C@H]3O)[C@H](N)C[C@@H]2N)[C@H](O)[C@@H](O)[C@@H]1O.O=S(=O)(O)O` [KANAMYCIN SULFATE], the minimal inhibitory concentration (MIC) in assay [12] is 2.5 µg/mL.

With `Cc1cc(O)c(C=O)c2c1C(=O)Oc1c(O)c3c(c(C)c1O2)C(=O)CC(C)(C)O3` [MOLLICELLIN N], the outcome in [13], in [8] and in [14] was inactive. Moreover, the 50% inhibitory concentration (IC50) in assay [2] stood at 3 µg/mL (≈ 7.53 µM); in assay [3] it was 4.34 µg/mL (≈ 10.9 µM); in assay [4] it was 6.46 µg/mL (≈ 16.2 µM); in [5], 5.05 µg/mL (≈ 12.7 µM); in assay [6], 2.9 µg/mL (≈ 7.28 µM); in [9], 13.5 µg/mL (≈ 33.9 µM). The compound also registered a half-maximal inhibitory concentration (IC50) in assay [10] of 25.9 µg/mL (≈ 65 µM).

Regarding `CC(C)=CCc1c(O)cc2c(c1C)OC(=O)c1c(C)cc(O)c(C=O)c1O2` [MOLLICELLIN H], the outcome in assay [8] was inactive. Moreover, the IC50 in assay [9] was found to be 3.9 µg/mL (≈ 10.6 µM); in [10] it was 16.6 µg/mL (≈ 45.1 µM).

Turning to `Cc1c2c(cc3c1C(=O)CC(C)(C)O3)Oc1c(C=O)c(O)c(Cl)c(C)c1C(=O)O2` [MOLLICELLIN M], the outcome in [13], in assay [15], in assay [8] and in assay [16] was inactive. The IC50 amounted to 2.9 µg/mL (≈ 6.96 µM) in assay [7], 6.28 µg/mL (≈ 15.1 µM) in assay [4] and 0.68 µg/mL (≈ 1.63 µM) in assay [9].

Consider `COc1cc2c(c(C)c1C(=O)C=C(C)C)OC(=O)c1c(C)cc(O)c(C=O)c1O2` [MOLLICELLIN L], for which the result in assay [13] and in assay [8] was inactive. For the same compound, the IC50 is 3.4 µg/mL (≈ 8.58 µM) in assay [7]; 13.2 µg/mL (≈ 33.3 µM) in assay [2]; 8.55 µg/mL (≈ 21.6 µM) in assay [3]; 4.51 µg/mL (≈ 11.4 µM) in [5]; 6.04 µg/mL (≈ 15.2 µM) in assay [6]; 9.5 µg/mL (≈ 24 µM) in assay [9]. Further, the midpoint of inhibition in assay [10], the IC50, lay at 33.9 µg/mL (≈ 85.5 µM).

Take `CC(C)=CC(=O)c1c(O)cc2c(c1C)OC(=O)c1c(C)cc(O)c(C=O)c1O2` [MOLLICELLINE K]: the IC50 stood at 6.8 µg/mL (≈ 17.8 µM) in assay [1]; 1.2 µg/mL (≈ 3.14 µM) in assay [7]; 13.9 µg/mL (≈ 36.5 µM) in [3]; 4.46 µg/mL (≈ 11.7 µM) in assay [4]; 1.2 µg/mL (≈ 3.14 µM) in [11]; 4.92 µg/mL (≈ 12.9 µM) in [5]. In addition, the concentration for half-maximal inhibition (IC50) in assay [6] came to 6.65 µg/mL (≈ 17.4 µM); in [9], 0.35 µg/mL (≈ 0.915 µM); in [10] it was 1.9 µg/mL (≈ 4.97 µM). Inhibition of growth in assay [12] (MIC) required 12.5 µg/mL (≈ 32.7 µM).

On to `C[C@@H]1CC[C@H]2[C@@H](C)C(=O)O[C@@H]3O[C@@]4(C)CC[C@@H]1[C@]32OO4` [ARTEMISININ], for which the IC50 in [7] was found to be 0.001 µg/mL (≈ 0.00354 µM).

Regarding `COc1c(O)c2c(c(C)c1C(=O)C=C(C)C)Oc1c(C=O)c(O)cc(C)c1C(=O)O2` [MOLLICELLIN C], the result in assay [15] and in [8] was inactive. Besides, the IC50 in [7] came out at 9.1 µg/mL (≈ 22.1 µM); in assay [2], 3.2 µg/mL (≈ 7.76 µM); in [3], 2.51 µg/mL (≈ 6.09 µM); in assay [4], 5.12 µg/mL (≈ 12.4 µM); in assay [11], 49.9 µg/mL (≈ 121 µM); in assay [5] it was 3.35 µg/mL (≈ 8.12 µM). Also, the values for the half-inhibitory concentration (IC50) in assay [6], in [9] and in [10] were 4.18 µg/mL (≈ 10.1 µM), 3.1 µg/mL (≈ 7.52 µM) and 46.3 µg/mL (≈ 112 µM), respectively.

For the compound `Cc1c2c(c(O)c3c1C(=O)CC(C)(C)O3)OC(=O)c1c(C)c(Cl)c(O)c(C=O)c1O2` [MOLLICELLIN F], the IC50 in [2] was determined as 4.98 µg/mL (≈ 11.5 µM); in assay [3], 5.21 µg/mL (≈ 12 µM); in assay [4], 5.21 µg/mL (≈ 12 µM); in [5] it was 4.4 µg/mL (≈ 10.2 µM); in assay [6] it was 5.36 µg/mL (≈ 12.4 µM); in [9], 13.1 µg/mL (≈ 30.3 µM). Moreover, inhibition in assay [10] was half-maximal at 37.9 µg/mL (≈ 87.6 µM) (IC50). The outcome in [8] and in [14] was inactive.

For `Cc1cc(O)c(C=O)c2c1C(=O)Oc1c(cc3c(c1C)C(=O)CC(C)(C)O3)O2` [MOLLICELLIN B], the outcome in assay [13] and in [8] was inactive. Moreover, the IC50 in assay [7] was determined as 4.7 µg/mL (≈ 12.3 µM); in assay [2], 6.94 µg/mL (≈ 18.2 µM); in assay [3] it was 11.7 µg/mL (≈ 30.5 µM); in [4], 4.63 µg/mL (≈ 12.1 µM); in assay [5] it was 4.5 µg/mL (≈ 11.8 µM); in assay [6], 15.7 µg/mL (≈ 41 µM). For the same compound, the IC50 in [9] was 14.7 µg/mL (≈ 38.4 µM); in assay [10], 37.1 µg/mL (≈ 97 µM).

Compound `NNC(=O)c1ccncc1` [ISONIAZID] gave a minimal inhibitory concentration (MIC) in assay [12] of 0.05 µg/mL (≈ 0.365 µM).
